Assay results taken from ChEMBL document CHEMBL4825701, “New antiparasitic flexible triaryl diamidines, their prodrugs and aza analogues: Synthesis, in vitro and in vivo biological evaluation, and molecular modelling studies” (Eur J Med Chem, 2021).
Activity calls are given as the source filed them. The calls are words filed in the database; no cut-off is given here.

Assays:
L6 = experiment: Cytotoxicity against rat L6 cells by Alamar blue assay; format: cell-based
Outline: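 L6 rat myoblasts were run by the same Alamar Blue protocol as the trypanosome assay. Seven 3-fold serial dilutions were incubated 72 h at 37 °C, 5% CO₂, followed by 2–4 h with dye.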

[1] = test system: Trypanosoma brucei rhodesiense; experiment: Antitrypanosomal activity against Trypanosoma brucei rhodesiense STIB900 infected in mouse assessed as reduction in parasitemia by measuring time taken to cure at 25 mg/kg, po measured up to 60 days (reference value: 11 days); format: functional; settings: time day <=60
Plasmodium falciparum = experiment: Antiplasmodial activity against chloroquine and pyrimethamine resistant Plasmodium falciparum K1 infected in human erythrocytes assessed as reduction in [3H]hypoxanthine incorporation measured after 24 hrs by liquid scintillation counting method; format: functional, organism-based
[2] = Selectivity index, ratio of IC50 for cytotoxicity against rat L6 cells to IC50 for antitrypanosomal activity against Trypanosoma brucei rhodesiense STIB900; format: toxicity, cell-based; settings: read-out: Selectivity Index
Outline: (§1)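 SI = IC50(L6)/IC50(parasite): K1 P. falciparum for the antiplasmodial index, T. b. rhodesiense STIB900 for the antitrypanosomal index. L6 rat myoblasts were run as in the trypanosome assay: MEM with 2-mercaptoethanol and 15% heat-inactivated horse serum, seven 3-fold serial dilutions, 72 h at 37 °C in 5% CO2.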

[3] = test system: Trypanosoma brucei rhodesiense; experiment: Antitrypanosomal activity against Trypanosoma brucei rhodesiense STIB900 measured after 72 hrs by alamar blue dye based fluorimetry analysis; format: functional, organism-based; settings: STIB900, 72 h
[4] = Selectivity index, ratio of IC50 for cytotoxicity against rat L6 cells to IC50 for antiplasmodial activity against chloroquine and pyrimethamine resistant Plasmodium falciparum K1 infected in human red blood cells; format: toxicity, cell-based; settings: read-out: Selectivity Index; outline: as §1
[5] = test system: Trypanosoma brucei rhodesiense; experiment: Antitrypanosomal activity against bloodstream form of Trypanosoma brucei rhodesiense STIB900 infected in mouse assessed as reduction in parasitemia by measuring time taken to cure at 5 mg/kg, ip measured up to 60 days (reference value: 11 days); format: functional; settings: time day <=60
[6] = test system: Poly(dA-dT)oligonucleotide
[7] = test system: Poly(dA-dT)oligonucleotide; experiment: Binding affinity to poly (dA-dT) (unknown origin) by circular dichroism spectroscopy; format: nucleic-acid assay

| SMILES | IC50 (L6) | Time [1] | IC50 (Plasmodium falciparum) | selectivity ratio [2] | IC50 [3] | selectivity ratio [4] | Time [5] | ΔTm [6] | Activity [7] |
| --- | --- | --- | --- | --- | --- | --- | --- | --- | --- |
| CO/N=C(\N)c1cccc(Cc2ccc(Cc3ccc(/C(N)=N\OC)cc3)cc2)c1 | 32.3 µM | 9.2 days | > 9.5 µM | 1.7 | 18.7 µM | > 3.4 | – | – | – |
| N=C(N)c1ccc(Cc2ccc(Cc3ccc(C(=N)N)cc3)o2)cc1 | 25 µM | – | – | 930 | 0.027 µM | 1390 | 18.75 days | 2.25 °C | – |
| CO/N=C(\N)c1cccc(Cc2ccc(-c3ccc(/C(N)=N\OC)cc3)cc2)c1 | 34.8 µM | 13 days | > 9.5 µM | 2.1 | 16.6 µM | 3.7 | – | – | – |
| CO/N=C(\N)c1ccc(Oc2cccc(Oc3ccc(/C(N)=N\OC)cc3)n2)cc1 | 117 µM | – | – | 4.5 | 26.1 µM | 12.3 | – | – | – |
| N=C(N)c1ccc(Cc2ccc(-c3ccc(C(=N)N)cc3)cc2)cc1 | 4 µM | – | 0.003 µM | 54.8 | 0.073 µM | 1330 | 22 days | 9 °C | – |
| CO/N=C(/N)c1ccc(Cc2ccc(Cc3ccc(/C(N)=N\OC)cc3)cc2)cc1 | 37.3 µM | – | > 9.5 µM | – | 12.6 µM | > 3.9 | – | – | – |
| N=C(N)c1ccc(Oc2cccc(Oc3ccc(C(=N)N)cc3)n2)cc1 | 99.3 µM | – | 0.323 µM | 263 | 0.378 µM | 307 | – | 1.25 °C | – |
| CO/N=C(\N)c1ccc(-c2ccc(Oc3ccc(/C(N)=N\OC)cc3)nc2)cc1 | 91 µM | – | – | 6.3 | 14.4 µM | 9.7 | – | – | – |
| N=C(N)c1ccc(-c2ccc(-c3ccc(C(=N)N)cc3)o2)cc1 [FURAMIDINE] | – | – | – | – | – | – | 24 days | – | – |
| CN(C)CCCC(=O)O/N=C(\N)c1ccc(Cc2ccc(-c3ccc(/C(N)=N\OC(=O)CCCN(C)C)cc3)cc2)cc1 | 1.1 µM | 7 days | 0.183 µM | 10.5 | 0.105 µM | 6 | – | – | – |
| N=C(N)c1ccc(Cc2ccc(Cc3ccc(C(=N)N)cc3)cc2)cc1 | 19.4 µM | – | 0.023 µM | 269 | 0.072 µM | 970 | 16.25 days | 1 °C | – |
| N=C(N)c1ccc(OCCCCCOc2ccc(C(=N)N)cc2)cc1 [PENTAMIDINE] | – | – | – | – | – | – | 20 days | – | – |
| N=C(N)c1ccc(Cc2ccc(Cc3cccc(C(=N)N)c3)cc2)cc1 | 28.3 µM | – | – | 1890 | 0.015 µM | 1230 | 15.5 days | 0.5 °C | – |
| N=C(N)c1ccc(Cc2ccc(-c3ccc(C(=N)N)cc3)nc2)cc1 | 18.1 µM | – | 0.0112 µM | 441 | 0.041 µM | 1620 | >60 days | 1 °C | inactive |
| N=C(N)c1ccc(Oc2ccc(-c3ccc(C(=N)N)cc3)cn2)cc1 | 2.1 µM | – | – | 191 | 0.011 µM | 525 | >45.5 days | 17.8 °C | inactive |
| N=C(N)c1ccc(-c2ccc(Cc3cccc(C(=N)N)c3)cc2)cc1 | 2 µM | – | 0.031 µM | 57.1 | 0.035 µM | 64.5 | 22.75 days | 8.5 °C | – |
